Key:
[1] = target: T1, Kappa-type opioid receptor (Mus musculus, UniProt P33534); assay: Agonist activity at mouse kappa opioid receptor […] assessed as beta-arrestin 2 recruitment using furimazine as a substrate preincubated for 5 mins followed by ligand addition measured for 35 mins by BRET assay; format: functional, HEK293, Cell membrane
[2] = target: T1, Kappa-type opioid receptor; assay: Positive allosteric modulator activity in mouse kappa opioid receptor stably expressed in HEK293 cell membrane assessed as binding affinity of dyn A1-13 to orthosteric binding site incubated with dyn A1-13 alone for 90 mins by radioligand competition binding assay; format: cell membranes
[3] = target: T1, Kappa-type opioid receptor; assay: Positive allosteric modulator activity in mouse kappa opioid receptor stably expressed in HEK293 cell membrane assessed as inhibition of forskolin induced cAMP production by measuring dyn A1-13 EC50 incubated with dyn A1-13 alone measured after 30 mins by HTRF assay; format: functional, cell membranes
In short: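 HEK293 stably expressing mouse KOR (2000 cells/well), pretreated 30 min at 37 °C with T20K (0.03–10 μM) or none, then dyn A1–13 with 10 μM forskolin and 0.5 mM IBMX for 30 min at 37 °C. cAMP by HTRF (665/620 nm) after 1 h at room temperature. Triplicates; normalized to top dyn A1–13 concentration; three-parameter fit, slope 1.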

[4] = target: Kappa-type opioid receptor (Mus musculus) (UniProt P33534); assay: Positive allosteric modulator activity in mouse kappa opioid receptor stably expressed in HEK293 cell membrane assessed as inhibition of forskolin induced cAMP production by measuring dyn A1-13 Emax incubated with dyn A1-13 alone measured after 30 mins by HTRF assay relative to control; format: functional, cell membranes; settings: filed as positive allosteric modulator, dose 0.03 µM, time 60.0 min
In short: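 Stably transfected mouse KOR HEK293 cells were pretreated with modulator (0.03–10 μM) for 30 min at 37 °C. Dyn A1-13 or U50,488 plus forskolin (10 μM final) with IBMX were then added for a further 30 min at 37 °C. HTRF cAMP read at 665/620 nm. Normalised to the highest orthosteric agonist concentration; unconstrained three-parameter fit, slope 1; n = 4 (7 at 10 μM).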

## CC[C@H](C)[C@H](NC(=O)[C@H](CCCNC(=N)N)NC(=O)[C@H](CCCNC(=N)N)NC(=O)[C@H](CC(C)C)NC(=O)[C@H](Cc1ccccc1)NC(=O)CNC(=O)CNC(=O)[C@@H](N)Cc1ccc(O)cc1)C(=O)N[C@@H](CCCNC(=N)N)C(=O)N1CCC[C@H]1C(=O)N[C@@H](CCCCN)C(=O)N[C@@H](CC(C)C)C(=O)N[C@@H](CCCCN)C(=O)O [ANALOG OF DYNORPHIN A]
[1]
  EC50: 159 nM
[2]
  Ki: 0.3 nM
[3]
  EC50: 6.7 nM
[4]
  Emax: 100%
